# Laboratory results published in ChEMBL document CHEMBL3272166, “Quantitative structure-activity relationships in centrally acting imidazolidines structurally related to clonidine” (J Med Chem, 1977).
# Tests used:
# [1] = test system: Rattus norvegicus; experiment: Hypotensive activity in iv dosed anesthetized normotensive Wistar rat assessed as maximal decrease in mean arterial pressure; format: functional, Artery; settings: for ED30: Rattus norvegicus, Wistar, Artery, iv
# Procedure, shortened: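 Male Wistar rats (190-220 g) anaesthetised with pentobarbitone sodium 75 mg/kg ip, kept at 37 ± 1 °C, ventilated and heparinised. Carotid arterial pressure recorded; animals outside 100–150 mmHg after ~20 min equilibration discarded. Graded iv doses in saline, with randomised agents and doses and one rat per experiment. Log-dose–response curves of maximal fall in mean pressure gave the dose (μmol/kg) for a 30% decrease (ED30).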
# [2] = Apparent partition coefficient, log P in octanol and 0.1 M phosphate buffer at pH 7.4; format: physicochemical; settings: octanol/0.1 M phosphate buffer
# [3] = test system: Rattus norvegicus; experiment: Hypotensive activity in iv dosed anesthetized normotensive Wistar rat assessed as maximal decrease in mean arterial pressure measured per gram of brain tissue; format: functional, Artery
# [4] = test system: Rattus norvegicus; experiment: Hypotensive activity in iv dosed anesthetized normotensive Wistar rat assessed as 30% decrease in mean arterial pressure; settings: Artery
SMILES,log(1/ED30) [1],ED30 [1] [mg/kg],logD [2],log(1/ED30) [3],ED30 [4] [mg/kg]
Cl.c1ccc(NC2=NCCN2)cc1,-2.1,25,-1.92,-0.42,
Cl.Clc1cccc(Br)c1N=C1NCCN1,2.22,,0.87,1.72,0.0029
Brc1cccc(Br)c1N=C1NCCN1.Cl,2.04,0.0055,1.21,1.4,
Cl.Fc1cccc(Cl)c1N=C1NCCN1,1.47,0.0125,0.52,1.13,
Cl.Clc1cc(Cl)c(N=C2NCCN2)c(Cl)c1,,0.021,,,
Cl.Clc1cccc(N=C2NCCN2)c1Cl,1.37,0.013,0.57,1.13,
Cc1cc(Cl)c(N=C2NCCN2)c(Cl)c1.Cl,1.22,0.021,0.73,0.87,
Cc1cccc(Cl)c1N=C1NCCN1.Cl,1.12,0.019,-0.57,1.57,
Cl.Clc1cc(Br)cc(Cl)c1N=C1NCCN1,1.03,0.06,1.97,,
Cc1cccc(C)c1N=C1NCCN1.Cl,0.85,0.032,-1.54,2.14,
Cl.Clc1ccc(N=C2NCCN2)c(Cl)c1,0.68,0.061,0.29,0.58,
Cc1ccc(N=C2NCCN2)c(Cl)c1.Cl,0.68,0.053,-0.48,1.07,
Cc1cc(Cl)cc(Cl)c1N=C1NCCN1.Cl,0.57,0.079,0.47,0.4,
Cc1cc(C)c(N=C2NCCN2)c(Cl)c1.Cl,0.52,0.08,-0.36,0.83,
Cl.Clc1ccc(Cl)c(N=C2NCCN2)c1,0.32,0.15,0.65,0.03,
Brc1cc(Br)c(N=C2NCCN2)c(Br)c1.Cl,0.28,0.58,2.24,-0.65,
Cl.Clc1ccccc1N=C1NCCN1,0.15,0.17,-0.67,0.67,
Cc1cc(Cl)cc(C)c1N=C1NCCN1.Cl,0.04,0.24,-0.62,0.54,
Cc1cc(Cl)ccc1N=C1NCCN1.Cl,-0.05,0.275,-1.06,0.8,
Cc1cc(C)c(N=C2NCCN2)c(C)c1.Cl,-0.07,0.28,-1.28,0.98,
Cl.Fc1cccc(F)c1N=C1NCCN1,-0.29,0.6,-0.16,-0.22,
Cl.O=[N+]([O-])c1cc(Cl)c(N=C2NCCN2)c(Cl)c1,-0.34,4.5,1.92,-1.68,
Cc1cc(Br)cc(C)c1N=C1NCCN1.Cl,-0.36,0.7,-0.28,-0.1,
Cc1ccc(N=C2NCCN2)c(C)c1.Cl,-0.56,0.81,-1.66,0.86,
Cc1ccccc1N=C1NCCN1.Cl,-0.67,0.99,-1.82,0.91,
COc1cc(Cl)c(N=C2NCCN2)c(Cl)c1.Cl,-0.78,2,0.15,-0.82,
Cl.Clc1cccc(Cl)c1NC1=NCCN1 [CLONIDINE HYDROCHLORIDE],2.14,,,1.78,0.0027
